The term EC50 denotes the concentration that produces a half-maximal response.

The source of these data is paper PMC2705627 (Journal of immunology (Baltimore, Md. : 1950), 2008).

The target of assay [1] is T1, mFPR1 (Mus musculus, UniProt P33766).
T1 sequence (P33766 1-364): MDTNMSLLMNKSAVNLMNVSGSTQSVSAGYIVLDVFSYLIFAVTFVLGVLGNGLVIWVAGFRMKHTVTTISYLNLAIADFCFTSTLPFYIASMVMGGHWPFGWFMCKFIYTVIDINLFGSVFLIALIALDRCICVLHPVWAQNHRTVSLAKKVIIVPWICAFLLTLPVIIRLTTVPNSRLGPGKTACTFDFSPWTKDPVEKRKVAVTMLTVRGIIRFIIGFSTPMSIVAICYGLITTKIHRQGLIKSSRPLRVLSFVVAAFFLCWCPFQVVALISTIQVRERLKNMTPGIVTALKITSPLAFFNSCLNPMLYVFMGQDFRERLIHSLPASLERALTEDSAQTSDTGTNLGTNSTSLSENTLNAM
Description: Ca2+ mobilization in mFPR1-RBL cells. Format: cell-based.

For a further assay, the system named is WT neutrophils. As to the kind of experiment: Superoxide production, WT neutrophils. Format: cell-based, mouse (C57BL/6). An outline of the steps:
(§1)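 Bone-marrow neutrophils from age- and gender-matched mfpr1-/- and WT C57BL/6 mice (8–10 wk), 5 × 10^6 cells/ml in HBSS with 0.5% BSA. Preincubated 5 min at 37°C with isoluminol, 40 U/ml HRP and 5 μM cytochalasin B. Chemiluminescence: 5 min basal, then every minute for 15 min after agonist. SOD controls; 200 ng/ml PMA time course. Peptide responses as area under curve over first 10 min; two experiments in triplicate.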

Assay [2] relates to mfpr1^-/- neutrophils. Description: Superoxide production, mfpr1-/- neutrophils. Format: cell-based, mouse (mfpr1^-/-). An outline of the steps:
as §1

The subject of assay [3] is mouse neutrophils. Description: Ex vivo chemotaxis. It counts as cell-based. The following applies: CD1 mice, Transwell, 30 min, 37°C. An outline of the steps:
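Bone marrow neutrophils from CD1 mice, purified on a Nycoprep/72% Percoll gradient after RBC lysis. Cells at 5 × 10^6 cells/ml in HBSS/0.5% BSA, prewarmed 20 min at 37°C. Agonist placed in BSA-precoated lower wells under 3 μm pore inserts, cells added on top. After 30 min at 37°C, cells in the bottom chamber were counted. Counts with ligand in both chambers were subtracted to remove chemokinesis.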

The test system of the next assay is neutrophils from cat. The following applies: cited from earlier work.
Assay [4] deals with mouse neutrophils. As to the kind of experiment: Ca2+ mobilization, mouse bone marrow neutrophils. Format: cell-based. For orientation: Calcium assays in cells follow changes in intracellular calcium, usually with a dye or a luminescent sensor.
For assay [5], the system named is mock-transfected RBL cells. Description: ERK1/2 phosphorylation in mock-transfected RBL cells. Particulars: at the concentrations tested (10 nM, 1 μM). Format: cell-based, rat. An outline of the steps:
(§2)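 Stably transfected or mock-transfected RBL-2H3 cells cultured 24 h, serum-starved 4 h, then stimulated over various time intervals. Stopped on ice in SDS-PAGE loading buffer, sonicated and boiled. Western blot with anti-phospho-ERK1/2 (1/1000), loading checked with anti-ERK1/2 (1/1000), HRP anti-rabbit secondary (1/3000). Two independent experiments.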

The test system of a further assay is neutrophils from cow. The following applies: cited from earlier work.
The test system of a further assay is human neutrophils. Particulars: cited from earlier work.
Assay [6] concerns the target T1, mFPR1. As to the kind of experiment: ERK1/2 phosphorylation in mFPR1-RBL cells. It counts as cell-based. Particulars: Western blot. An outline of the steps:
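RBL-2H3 cells stably expressing mFPR1 (G418-selected; DMEM, 20% FBS, 250 μg/ml G418), with untransfected RBL cells as control. Cultured 24 h, serum-starved 4 h, then stimulated at graded concentrations for various times. Lysed in ice-cold SDS loading buffer, sonicated, boiled. Western blot for phospho-ERK1/2, with total ERK1/2 as loading control. Two independent experiments.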
Background: In western blotting, separated proteins are transferred to a membrane and probed.

The subject of assay [7] is mouse neutrophils. As to the kind of experiment: Superoxide production, mouse bone marrow neutrophils. It counts as cell-based. An outline of the steps: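 Isoluminol-enhanced chemiluminescence on mouse bone-marrow neutrophils at 5 × 10^6 cells/ml in HBSS with 0.5% BSA, preincubated 5 min at 37°C with isoluminol, 40 U/ml HRP and 5 μM cytochalasin B. Basal reading 5 min, then agonist at graded concentrations, read each minute for 15 min; SOD controls run in parallel. Cumulative superoxide taken as area under curve over first 5 min; two experiments in duplicate.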

Assay [8] has as its target T1, mFPR1. Particulars: cited from earlier work.
Assay [9] deals with mFPR2. The following applies: vs mFPR1; cited from earlier work.
Assay [10] deals with mouse neutrophils. As to the kind of experiment: Degranulation. It counts as cell-based, mouse (C57BL/6). An outline of the steps: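 WT C57BL/6 and mfpr1-/- bone-marrow neutrophils preincubated with 10 μM cytochalasin B in HBSS, 20 mM HEPES (pH 7.4), 0.1% BSA: 15 min on ice, then 15 min at 37°C. Stimulated 10 min at 37°C, chilled and spun. Supernatant mixed 1:1 with 10 mM 4-methylumbelliferyl β-D-glucuronide (pH 4.0, 0.1% Triton X-100) 15 min at 37°C. Glycine/EDTA stop (pH 10.4); fluorescence 365/460 nm, as % of lysate total.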

Assay [11] concerns mFPR2. As to the kind of experiment: ERK1/2 phosphorylation in mFPR2-RBL cells. Particulars: at the concentrations tested; data not shown. Format: cell-based, mouse. An outline of the steps: as §2
The subject of a further assay is neutrophils from dog. Particulars: cited from earlier work.
Assay [12] has as its system mouse neutrophils. The following applies: mice; cited from earlier work.
Assay [13] deals with human formyl peptide receptor (FPR) 1. Particulars: cited from earlier work.
The subject of a further assay is FPRL1. Particulars: b40: fMIVIL ref 22; b3: fMLF ref 16; cited from earlier work.
Assay [14] concerns mfpr1^-/- neutrophils. As to the kind of experiment: Degranulation. Format: cell-based, mouse (mfpr1^-/-). Particulars: KO. An outline of the steps:
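Bone marrow neutrophils from 8-10 wk mfpr1-/- mice (C57BL/6 background) and matched WT mice. Cells preincubated with 10 μM cytochalasin B in HBSS, 20 mM HEPES pH 7.4, 0.1% BSA, 15 min on ice then 15 min at 37°C. Stimulated 10 min at 37°C, then chilled. Supernatant reacted with 4-methylumbelliferyl β-D-glucuronide (pH 4.0), 15 min at 37°C. Fluorescence read at 365/460 nm. Release expressed as % of total from Triton X-100 lysate.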

For assay [15], the system named is mouse neutrophils. Particulars: cited from earlier work.
A further assay deals with neutrophils from pig. The following applies: cited from earlier work.
For assay [16], the system named is neutrophils from mfpr1-deficient mice. Particulars: ex vivo; cited from earlier work.
The target of assay [17] is T1, mFPR1. The following applies: cited from earlier work. This is another data set of the same source.

Entries after “also recorded” stand apart in the source; their conditions may differ. Residues, ends and D or L forms follow the SMILES beside them. *: point of attachment. For = O=C*

Compound `CC[C@H](C)[C@H](NC(=O)[C@H](CCSC)NC=O)C(=O)N[C@@H](Cc1ccccc1)C(=O)N[C@@H](CC(C)C)C(=O)O` [fMIFL, N-formyl-Met-Ile-Phe-Leu] (For-MIFL-OH) showed an EC50 at mFPR1 [1] of 10 nM.

On mFPR1 [1], `CC[C@H](C)[C@H](NC(=O)[C@H](CCSC)NC=O)C(=O)N[C@H](C(=O)N[C@H](C(=O)N[C@@H](CC(C)C)C(=O)O)[C@@H](C)CC)C(C)C` [fMIVIL, N-formyl-Met-Ile-Val-Ile-Leu] (For-MIVIL-OH) gave an EC50 of 10 nM.

For the compound `CCCCCCCCCCCCCC(=O)O[C@@H]1[C@@H](C)[C@@]2(O)[C@@H](C=C(CO)C[C@]3(O)C(=O)C(C)=C[C@@H]23)[C@@H]2C(C)(C)[C@]12OC(C)=O` [phorbol ester, phorbol myristate ester], the “superoxide production on phorbol ester stimulation, WT neutrophils” value with WT neutrophils (200 ng/ml phorbol myristate ester, WT compared with KO) is “responded similarly”. The “superoxide production on phorbol ester stimulation, mfpr1-/- neutrophils” value with mfpr1^-/- neutrophils [2] (200 ng/ml phorbol myristate ester, KO compared with WT) is recorded as “responded similarly”.

Take N-formyl-Met-Leu-Phe [fMLF]: in the assay with mouse neutrophils [3], the “neutrophil migration at 100 nM” value was “did not stimulate significant neutrophil migration”. In addition, the “response of cat neutrophils” value with neutrophils from cat is given as “do not respond”. The “Ca2+ mobilization at 10 nM” value in the assay with mouse neutrophils [4] (10 nM, FLIPR dye) is given as “but not fMLF”. Besides, the “lowest concentration with evident Ca2+ mobilization” value in the assay on mouse neutrophils [4] (not evident below 100 nM) is reported as ≥ 100 nM. Further, the “ERK1/2 phosphorylation in mock-transfected RBL cells” value in [5] is reported as “none of the peptides was able to induce detectable phosphorylation”. Besides, the “superoxide production, WT neutrophils” value in the assay with WT neutrophils (C57BL/6 WT) was “less potent”. Moreover, in the assay on neutrophils from cow, the “response of cow neutrophils” value is reported as “do not respond”. The “ERK1/2 phosphorylation in human neutrophils” value in the assay with human neutrophils is “rapid phosphorylation of the MAPKs ERK1/2”. The “concentration inducing bactericidal functions in human neutrophils” value in the assay with human neutrophils (human neutrophils) is given as “nanomolar concentrations”. Moreover, the “ERK1/2 phosphorylation at 10 nM” value at mFPR1 [6] (10 nM) is on record as “but not at 10 nM”. Moreover, on mFPR1 [6] (1 μM), the “ERK1/2 phosphorylation at 1 μM” value is reported as “could induce ERK1/2 phosphorylation”. Moreover, the “superoxide production at 5 μM relative to fMIVIL and fMIFL” value with mouse neutrophils [7] (5 μM) is on record as “about one-half”. In addition, the “threshold concentration for superoxide generation” value with mouse neutrophils [7] (isoluminol chemiluminescence, 37°C) was “above 1 μM”. Moreover, on mFPR1 [8], the “agonist concentration required for calcium mobilization” value is ≥ 100 nM. For the same compound, the “response of mFPR2 to fMLF” value with mFPR2 [9] is on record as “responds even more weakly”. The “β-glucuronidase release, percent of cell-associated enzyme” value with mouse neutrophils [10] (10 μM (maximal concentration used), WT neutrophils) is recorded as 5%. The “β-glucuronidase release relative to maximal release by fMIVIL and fMIFL” value in the assay with mouse neutrophils [10] (10 μM fMLF) is “about one-half”. For the same compound, the “lowest concentration with significant β-glucuronidase release” value in the assay with mouse neutrophils [10] (WT neutrophils, not significant below 1 μM) was ≥ 1 µM. In addition, the “superoxide production, mfpr1-/- neutrophils” value with mfpr1^-/- neutrophils [2] (mfpr1^-/-) is “very little superoxide was generated”. For the same compound, the “ERK1/2 phosphorylation in mFPR2-RBL cells” value in the assay with mFPR2 [11] is listed as “none of the peptides was able to induce detectable phosphorylation”. For the same compound, the “response of dog neutrophils” value with neutrophils from dog is listed as “do not respond”. The “fMLF concentration required for degranulation and superoxide production” value in the assay on mouse neutrophils [12] is 5 to 10 µM. The “agonist activity at human FPR1” value in assay [13] is “potent agonist”. In addition, the “affinity/response at FPRL1” value in the assay on FPRL1 was “low affinities; also recorded: low-affinity receptor for fMLF”. The “β-glucuronidase release at 100 nM, mfpr1-/- neutrophils” value with mfpr1^-/- neutrophils [14] (100 nM) was “none of the three peptides was able to induce β-glucuronidase release”. The “β-glucuronidase release above 1 μM, mfpr1-/- neutrophils” value in the assay on mfpr1^-/- neutrophils [14] (peptide concentrations above 1 μM) is “only a small amount of enzyme was released”. Also, the “concentration inducing Ca2+ flux” value on mFPR1 [1] (mFPR1-RBL) was “above 1 μM”. For the same compound, the “potency loss on mouse neutrophils vs human neutrophils” value with mouse neutrophils [15] (less potent for mouse than for human neutrophils) is 100 -fold. Further, the “concentration required for mouse neutrophil activation” value in the assay with mouse neutrophils [15] (mouse neutrophils, ref 17 (ref 17, 20)) was “requiring micromolar concentrations for cell activation; also recorded: requires micromolar concentrations; also recorded: micromolar concentration range”. Further, the “response of pig neutrophils” value in the assay with neutrophils from pig is on record as “do not respond”. Further, the “responsiveness of mfpr1-deficient neutrophils to fMLF” value in [16] is given as “decreased responsiveness”. At mFPR1 [17], the “ERK1/2 phosphorylation at 50 nM” value is given as “but not fMLF”.

As for Superoxide dismutase, in the assay with mouse neutrophils [7] (SOD, 250 units, added 10 min before stimulation with 1 μM peptide), the “effect on detection of superoxide” value is reported as “effectively inhibited the detection of superoxide”.
